From PubChem BioAssay
Inconclusive results are not listed.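 Rule for the calls, unless noted: active = RAM network inhibition above 8.4% in each of two replicates, 3 SD over the compound average; inconclusive = above 8.4% inhibition in only one replicate; inactive = 8.4% inhibition or less in each replicate.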

How the values were obtained:
[1] = OD615 S. cerevisiae growth inhibition, permissive medium, pilot counter-assay, permissive growth control for S. cerevisiae lifespan shortening project (AID 705;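 active = growth inhibition above 25% in both replicates, a cutoff set 3 SD above the mean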); conditions: OD615, 24 h, at 10 µM, hits give high values
Method in brief: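 assay system = Saccharomyces cerevisiae strain carrying genetically modified DeaD replicative-lifespan system | medium = SC raffinose/galactose permissive medium | dosing = 10 µM single dose, 0.25% DMSO | schedule = 24 h compound exposure at 30 °C after 4 h pre-growth | measured by = OD at 615 nm | read-out basis = growth inhibition from lowered OD615 after 24 h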

[2] = Restrictive medium S. cerevisiae growth inhibition, OD615, pilot screen of yeast lifespan reduction project, restrictive growth control (AID 706;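 active = growth inhibition above a set limit, 3 SD over mean compound inhibition, in both replicates, cut at about 43% in these data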;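 note: modified DeaD lifespan yeast strain shifted to restrictive glucose medium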); conditions: OD615, 48 h, at 10 µM, hits give high values
Method in brief: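 Buffer or medium: CSMM-D glucose medium. Material: genetically modified Saccharomyces cerevisiae, DeaD replicative lifespan assay strain. Times: 48 h compound exposure at 30 °C. Measured by: optical density at 615 nm.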

[3] = viability gain of MRP-1-high H69AR cells under doxorubicin, pilot screen, MRP-1 activator project, CellTiter-Glo, duplicate (AID 807;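 active = viability increase at or above a cutoff of the median across tested compounds plus 3 SD, cut at about 8.5% in these data, passing the limit was not always enough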;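 note: compound pretreatment 18-22 h then 72 h combined with doxorubicin; 0% = doxorubicin alone and 100% = vehicle without doxorubicin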); conditions: H69AR viability with doxorubicin, CellTiter-Glo luminescence; at 10 µM; hits give high values
[4] = growth suppression of beta-catenin knockout HCT116, pilot screen, human colon tumor cells (AID 823;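 active = cell viability at or below a set limit in both duplicate runs, the limit being the all-compound median minus 4 SD, cut at about 23% in these data, passing the limit was not always enough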;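 note: 0% = wells killed by 20 µM Hyamine and 100% = untreated DMSO cell wells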); conditions: CellTiter-Glo, 60 h, at 10 µM, hits give low values
[5] = growth suppression of PTEN-deleted HCT116, pilot screen, cell-based, HCT116 clonal line, CellTiter-Glo (AID 824;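 active = viability at or below 27.92% in each of two runs, the all-compound median minus 4 SD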;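 note: 0% = 20 µM Hyamine control and 100% = vehicle cell control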); conditions: 60 h, at 10 µM, hits give low values
[6] = inhibitors of the yeast RAM network, pilot screen, dse1pr::URA3 reporter, 5-FOA selection (AID 869;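 active = inhibition over a set limit, the all-compound mean plus 3 SD, in both replicate runs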;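 note: 0% = DMSO wells with no growth and 100% = 10 µM 1-NA-PP1 with full growth; RAM network block rescues cells from 5-FOA so hits raise OD615 growth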); conditions: S. cerevisiae dse1pr::URA3 5-FOA growth, OD615, 2 d; at 10 µM; hits give high values; strain carries analog-sensitive mutant Cbk1 kinase
[7] = RAM signaling pathway blockade in yeast – S. cerevisiae, Pdr1DBD-CYC8 efflux-inhibited sensitized strain, primary screen (AID 1298);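 note: 0% = DMSO untreated cells without growth and 100% = 10 µM 1-NA-PP1 full growth; higher means more yeast growth rescued from 5-FOA killing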; conditions: S. cerevisiae cbk1-as DSE1-URA3 strain, 5-FOA growth OD615, 2 d; at 50 µM; hits give high values

CCN(CC)S(=O)(=O)c1ccc(S(=O)(=O)N2CCN(CCC#N)CC2)cc1
inactive: growth inhibition [1] -8.46% | growth inhibition [2] -3.54% | viability increase [3] -1.58% | viability [4] 99.6% | viability [5] 94.7% | inhibition [6] 1.38% | RAM network inhibition [7] -1.32%

C=CCC(=O)OCC(=O)Nc1ccc(Oc2ccccc2)cc1
inactive: growth inhibition [1] 6.73% | growth inhibition [2] 5% | viability increase [3] -5.15% | viability [4] 94.2% | viability [5] 94.1% | inhibition [6] -0.25% | RAM network inhibition [7] -0.31%

CCOC(=O)Cn1c(=O)oc2cc(S(=O)(=O)N3CCC(N4CCCCC4)CC3)ccc21
inactive: growth inhibition [1] -7.51% | growth inhibition [2] -9.77% | viability increase [3] 0.75% | viability [4] 101% | viability [5] 105% | inhibition [6] 1.06% | RAM network inhibition [7] 0.21%

CCOC(=O)NC(Nc1ncccn1)(C(F)(F)F)C(F)(F)F
inactive: growth inhibition [1] 0.98% | growth inhibition [2] -5.49% | viability increase [3] -3.34% | viability [4] 94.4% | viability [5] 97.5% | inhibition [6] 1.17% | RAM network inhibition [7] 0.47%

CCN1CCN(C(CNS(=O)(=O)c2ccc(OC)cc2)c2cccnc2)CC1 (stereo not drawn)
inactive: growth inhibition [1] -0.57% | growth inhibition [2] 8.5% | viability increase [3] -1.16% | viability [4] 105% | viability [5] 98.2% | inhibition [6] 3.57% | RAM network inhibition [7] 3.38%

O=C(Nc1ccncc1)c1cccs1
inactive: growth inhibition [1] -6.22% | growth inhibition [2] 4.99% | viability increase [3] -2.27% | viability [4] 105% | viability [5] 95.2% | inhibition [6] 1.87% | RAM network inhibition [7] 0.93%

Cc1cccn2c(=O)c3cc(C#N)c(=NC(=O)c4ccccc4)n(Cc4ccco4)c3nc12
inactive: growth inhibition [1] -4.6% | growth inhibition [2] -12.7% | viability increase [3] -1.26% | viability [4] 72.7% | viability [5] 62.2% | inhibition [6] 1.75% | RAM network inhibition [7] 4.04%

Cc1cc(C)n(C(=O)c2ccc(NC(=O)C3CC3)cc2)n1
inactive: growth inhibition [1] -8.57% | growth inhibition [2] -4.89% | viability increase [3] 1.99% | viability [4] 102% | viability [5] 91.3% | inhibition [6] 1.58% | RAM network inhibition [7] 5.67%

Cc1cccc(CSc2nnc(-c3ccccn3)n2N)c1
inactive: growth inhibition [1] -6.39% | growth inhibition [2] 14.2% | viability increase [3] -2.01% | viability [4] 103% | viability [5] 94.4% | inhibition [6] 0.655% | RAM network inhibition [7] 0.89%

CC1(C)Cc2c(C#N)c(N3CCCC3)nc(-c3ccco3)c2CO1
inactive: growth inhibition [1] -9.34% | growth inhibition [2] -8.21% | viability increase [3] -5.07% | viability [4] 90.3% | viability [5] 85.7% | inhibition [6] 1.39% | RAM network inhibition [7] -1.01%

Fc1ccccc1COc1ccc(/C=N/n2cnnc2)cc1
inactive: growth inhibition [1] 3.41% | growth inhibition [2] 23.7% | viability increase [3] -1.78% | viability [4] 102% | viability [5] 95.4% | inhibition [6] 2.11% | RAM network inhibition [7] 2.09%

COc1cc(C(=O)Nc2nnc(C)s2)cc(OC)c1OC
inactive: growth inhibition [1] -12.2% | growth inhibition [2] -5.23% | viability increase [3] -2% | viability [4] 95.2% | viability [5] 82.3% | inhibition [6] 2.54% | RAM network inhibition [7] 2.16%

COc1ccc(C(=O)C(OC(=O)CNC(=O)c2ccco2)c2ccccc2)cc1 (stereo not drawn)
inactive: growth inhibition [1] -11.8% | growth inhibition [2] 3.51% | viability increase [3] -3.65% | viability [4] 100% | viability [5] 102% | inhibition [6] 1.49% | RAM network inhibition [7] 2.66%

Cc1noc(NS(=O)(=O)c2ccc(NC(=O)c3cnc4scc(C)n4c3=O)cc2)c1C
inactive: growth inhibition [1] -2.39% | growth inhibition [2] -5.18% | viability increase [3] 1.99% | viability [4] 101% | viability [5] 101% | inhibition [6] 2.61% | RAM network inhibition [7] 6.1%

Cc1ccc(C(=O)N2CCN(C(=O)CN3CCOCC3)C2)cc1
inactive: growth inhibition [1] -4.56% | growth inhibition [2] -13.1% | viability increase [3] -1.25% | viability [4] 95% | viability [5] 97.3% | inhibition [6] -0.175% | RAM network inhibition [7] 0.11%

CC(=O)N=C1SC2CS(=O)(=O)CC2N1c1c(Cl)cccc1Cl (stereo not drawn)
inactive: growth inhibition [1] 5.46% | growth inhibition [2] 3.7% | viability increase [3] -1.41% | viability [4] 99.4% | viability [5] 94.2% | inhibition [6] 0.405% | RAM network inhibition [7] -0.17%

Cn1c(-n2c(CCN3C(=O)c4ccccc4C3=O)nc3ccccc3c2=O)nc2ccccc21
inactive: growth inhibition [1] 1.63% | growth inhibition [2] -2.29% | viability increase [3] -4.94% | viability [4] 68.2% | viability [5] 81.2% | inhibition [6] 0.65% | RAM network inhibition [7] 2.45%

Cc1sc2nc(SCC(=O)N3CCOCC3)[nH]c(=O)c2c1C
inactive: growth inhibition [1] -1.58% | growth inhibition [2] -1.96% | viability increase [3] -1.93% | viability [4] 105% | viability [5] 92.2% | inhibition [6] 1.8% | RAM network inhibition [7] 2.17%

CCCN1CCN(C(=O)Cn2ncc3ccccc32)CC1
inactive: growth inhibition [1] -12.4% | growth inhibition [2] -16.9% | viability increase [3] -2.31% | viability [4] 100% | viability [5] 98.2% | inhibition [6] 1.26% | RAM network inhibition [7] 3.84%

CCN(CC)S(=O)(=O)c1ccc(C(=O)Nc2nnc(C(C)C)s2)cc1
inactive: growth inhibition [1] -12.7% | growth inhibition [2] -1.79% | viability increase [3] 0.3% | viability [4] 104% | viability [5] 95% | inhibition [6] 1.25% | RAM network inhibition [7] 4.27%

O=C(CCCC(=O)OCC(F)(F)C(F)F)Nc1nccs1
inactive: growth inhibition [1] -7.96% | growth inhibition [2] 8.98% | viability increase [3] -0.61% | viability [4] 101% | viability [5] 102% | inhibition [6] 1.56% | RAM network inhibition [7] -0.01%

Cn1c(=O)c2c(nc(SCCN3CCOCC3)n2Cc2ccc(Cl)cc2)n(C)c1=O
inactive: growth inhibition [1] -5.34% | growth inhibition [2] 16.6% | viability increase [3] -3.32% | viability [4] 87.8% | viability [5] 84.1% | inhibition [6] 2.31% | RAM network inhibition [7] -0.47%

CCCCCn1c(C(C)NC(=O)CCC)nc2ccccc21 (stereo not drawn)
inactive: growth inhibition [1] -3.78% | growth inhibition [2] -2.23% | viability increase [3] -1.22% | viability [4] 85.7% | viability [5] 88.7% | inhibition [6] -0.165% | RAM network inhibition [7] 2.32%

CCOC(=O)c1nnn(-c2nonc2N)c1CN(C)Cc1ccccc1
inactive: growth inhibition [1] -7.27% | growth inhibition [2] -11.5% | viability increase [3] -4.12% | viability [4] 84% | viability [5] 88.1% | inhibition [6] 2.05% | RAM network inhibition [7] 4.2%
